What was measured:
[1] = system: Mus musculus; assay: Inhibition of spontaneous motor activity in mice, by administering perorally; format: functional; conditions: po
Procedure, shortened: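 Mice in groups of five were dosed orally with gum arabic suspensions at 10 mL/kg after an overnight fast, with a vehicle control group. Locomotion was counted for 10 min in a photocell activity cage, in at least two groups per dose. ED50, by probit analysis, is the dose giving 50% inhibition against controls.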

[2] = system: Rattus norvegicus; assay: Antagonistic activity against apomorphine-induced stereotypy in rats, by administering perorally; format: functional; conditions: po
Procedure, shortened: (§1)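 Male rats fasted overnight and given oral doses in arabic gum suspension (10 mL/kg) 1 h, or 1 and 5 h, before challenge. Apomorphine 3 mg/kg iv, with stereotypy observed 20 min later. ED50 is the dose inhibiting stereotypy in 50% of rats, per Janssen's method. Parenthetical entries give the maximal dose and percent activity.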

[3] = Lethal dose in mice (LD50) following i.p. dosing; format: toxicity, organism-based; conditions: mouse, in vivo, ip
Procedure, shortened: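 Acute toxicity tested in mice by the intraperitoneal route. LD50 is the dose killing 50% of treated mice, computed by Finney probit analysis; values are approximate.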

[4] = system: Rattus norvegicus; assay: Activity to evoke catalepsy in rats, by administering perorally at a dose of 200 mg/kg; format: functional; conditions: route oral
Procedure, shortened: (§2)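 Rats fasted overnight and given oral doses in arabic gum suspension (10 mL/kg), 1 h before screening or 1 and 5 h before profile testing. Forelegs placed on a horizontal bar 7 cm high, three times at 5-min intervals. Immobility of at least 15 s counts as catalepsy. ED50 is the dose giving catalepsy in 50% of rats, by probit analysis. Parenthetical entries give the maximal dose and percent activity.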

[5] = system: Mus musculus; assay: Antagonistic activity against amphetamine-induced Hypermobility in mice, by administering perorally at a dose of 100 mg/kg; format: functional; conditions: route oral
Procedure, shortened: (§3)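 Male mice in groups of five, fasted overnight, given oral drug in arabic gum suspension (10 mL/kg) 1 or 5 h ahead. Amphetamine 4 mg/kg ip given 30 min after drug. Ten minutes later locomotion is recorded for 15 min in a photocell actophotometer. ED50 is 50% reduction versus control hypermotility, by probit analysis. Parenthetical entries give the maximal dose and percent activity.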

[6] = system: Mus musculus; assay: Inhibition of amphetamine-induced hypermobility in mice following p.o. administration.; format: functional; conditions: po
Procedure, shortened: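 Compounds were given orally to male mice (gum arabic suspension, 10 mL/kg, fasted) in groups of five. Amphetamine 4 mg/kg ip followed 30 min later. After another 10 min, motility was recorded for 15 min with a photocell actophotometer. ED50, by probit analysis, is the dose giving 50% reduction against controls.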

[7] = system: Rattus norvegicus; assay: Activity to evoke catalepsy in rats, by administering perorally; format: functional; conditions: po; procedure, shortened: as §2
[8] = system: Rattus norvegicus; assay: Antagonistic activity against apomorphine-induced stereotypy in rats, by administering perorally at a dose of 50 mg/kg; format: functional; conditions: route oral; procedure, shortened: as §1
[9] = system: Rattus norvegicus; assay: Activity to evoke catalepsy in rats, by administering perorally at a dose of 50 mg/kg; format: functional; conditions: route oral; procedure, shortened: as §2
[10] = system: Rattus norvegicus; assay: Antagonistic activity against apomorphine-induced stereotypy in rats, by administering perorally at a dose of 150 mg/kg; format: functional; conditions: route oral; procedure, shortened: as §1
[11] = system: Rattus norvegicus; assay: Activity to evoke catalepsy in rats, by administering perorally at a dose of 150 mg/kg; format: functional; conditions: route oral; procedure, shortened: as §2
[12] = system: Rattus norvegicus; assay: Activity to evoke catalepsy in rats, by administering perorally at a dose of 70 mg/kg; format: functional; conditions: route oral; procedure, shortened: as §2
[13] = system: Rattus norvegicus; assay: Antagonistic activity against apomorphine-induced stereotypy in rats, by administering perorally at a dose of 100 mg/kg; format: functional; conditions: route oral; procedure, shortened: as §1
[14] = system: Mus musculus; assay: Inhibition of spontaneous motor activity in mice, by administering perorally at a dose of 125 mg/kg; format: functional; conditions: route oral
Procedure, shortened: (§4)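 Mice fasted overnight, then dosed orally with compound (weighed as base) suspended in arabic gum, 10 mL/kg, with vehicle controls; 1 h pretreatment for screening tests, 1 or 5 h for others. Groups of five; locomotor activity counted 10 min in photocell activity cage, at least two groups per dose. ED50 = dose giving 50% inhibition versus controls, by probit analysis.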

[15] = system: Rattus norvegicus; assay: Activity to evoke catalepsy in rats, by administering perorally at a dose of 100 mg/kg; format: functional; conditions: route oral, read-out: Inhibition; procedure, shortened: as §2
[16] = system: Rattus norvegicus; assay: Antagonistic activity against apomorphine-induced stereotypy in rats, by administering perorally at a dose of 40 mg/kg; format: functional; conditions: route oral; procedure, shortened: as §1
[17] = system: Mus musculus; assay: Antagonistic activity against amphetamine-induced Hypermobility in mice, by administering perorally at a dose of 10 mg/kg; format: functional; conditions: route oral; procedure, shortened: as §3
[18] = system: Rattus norvegicus; assay: Activity to evoke catalepsy in rats, by administering perorally at a dose of 40 mg/kg; format: functional; conditions: route oral; procedure, shortened: as §2
[19] = system: Mus musculus; assay: Antagonistic activity against amphetamine-induced Hypermobility in mice, by administering perorally at a dose of 70 mg/kg; format: functional; conditions: route oral; procedure, shortened: as §3
[20] = system: Mus musculus; assay: Inhibition of spontaneous motor activity in mice, by administering perorally at a dose of 70 mg/kg; format: functional; conditions: route oral; procedure, shortened: as §4
[21] = system: Rattus norvegicus; assay: Antagonistic activity against apomorphine-induced stereotypy in rats, by administering perorally at a dose of 200 mg/kg; format: functional; conditions: route oral; procedure, shortened: as §1
[22] = system: Rattus norvegicus; assay: Activity to evoke catalepsy in rats, by administering perorally at a dose of 20 mg/kg; format: functional; conditions: route oral, read-out: Inhibition; procedure, shortened: as §2
[23] = system: Mus musculus; assay: Antagonistic activity against amphetamine-induced Hypermobility in mice, by administering perorally at a dose of 20 mg/kg; format: functional; conditions: route oral; procedure, shortened: as §3
[24] = system: Rattus norvegicus; assay: Antagonistic activity against apomorphine-induced stereotypy in rats, by administering perorally at a dose of 20 mg/kg; format: functional; conditions: route oral; procedure, shortened: as §1
[25] = system: Mus musculus; assay: Inhibition of spontaneous motor activity in mice, by administering perorally at a dose of 100 mg/kg; format: functional; conditions: route oral; procedure, shortened: as §4

O=c1oc(CCN2CCN(c3ccccc3)CC2)c(-c2ccc(F)cc2)n1Cc1ccccc1
ED50 [1]: 51 mg/kg
ED50 [2]: 200 mg/kg
LD50 [3]: 1000 mg/kg
inhibition in vivo at 200 mg/kg [4]: 0%
inhibition in vivo at 100 mg/kg [5]: 40%

Oc1nc(-c2ccccc2)c(CCN2CCN(c3ccccc3)CC2)o1
ED50 [1]: 60 mg/kg
ED50 [2]: 200 mg/kg
ED50 [6]: 51 mg/kg
LD50 [3]: > 1000 mg/kg
ED50 [7]: 63 mg/kg

COc1cccc(N2CCN(CCc3oc(O)nc3-c3ccc(F)cc3)CC2)c1
ED50 [1]: 10.8 mg/kg
ED50 [6]: 7.6 mg/kg
LD50 [3]: 500 mg/kg
inhibition in vivo at 50 mg/kg [8]: 0%
inhibition in vivo at 50 mg/kg [9]: 30%

CCCCn1c(-c2ccc(F)cc2)c(CCN2CCN(c3ccccc3)CC2)oc1=O
ED50 [1]: 16 mg/kg
ED50 [6]: 15.4 mg/kg
LD50 [3]: 750 mg/kg
inhibition in vivo at 150 mg/kg [10]: 40%
inhibition in vivo at 150 mg/kg [11]: 0%

COc1ccccc1N1CCN(CCc2oc(=O)n(C(C)=O)c2-c2ccc(F)cc2)CC1
ED50 [1]: 4.3 mg/kg
ED50 [2]: 14.5 mg/kg
ED50 [6]: 3.5 mg/kg
LD50 [3]: 190 mg/kg
ED50 [7]: 30 mg/kg

CCN(CC)CCn1c(-c2ccc(F)cc2)c(CCN2CCN(c3ccccc3)CC2)oc1=O
ED50 [1]: 60 mg/kg
ED50 [2]: 35 mg/kg
inhibition in vivo at 70 mg/kg [12]: 0%
LD50 [3]: 350 mg/kg

O=c1oc(CCN2CCN(c3ccccc3)CC2)c(-c2ccc(F)cc2)n1-c1ccccc1
inhibition in vivo at 100 mg/kg [13]: 0%
LD50 [3]: > 1000 mg/kg
inhibition in vivo at 125 mg/kg [14]: 0%
percent of rats showing catalepsy at 100 mg/kg [15]: 0%
inhibition in vivo at 100 mg/kg [5]: 0%

Oc1nc(-c2ccc(F)cc2)c(CCCN2CCN(c3ccccc3)CC2)o1
ED50 [1]: 8 mg/kg
inhibition in vivo at 40 mg/kg [16]: 0%
LD50 [3]: 170 mg/kg
inhibition in vivo at 10 mg/kg [17]: 69%
inhibition in vivo at 40 mg/kg [18]: 0%

Oc1nc(-c2ccc(F)cc2)c(CCN2CCN(c3cc(Br)cc(Br)c3)CC2)o1
ED50 [1]: 15 mg/kg
inhibition in vivo at 100 mg/kg [13]: 0%
ED50 [6]: 5.4 mg/kg
LD50 [3]: 1000 mg/kg
percent of rats showing catalepsy at 100 mg/kg [15]: 0%

COc1ccc(-c2nc(O)oc2CCN2CCN(c3ccccc3)CC2)cc1
ED50 [2]: 47 mg/kg
inhibition in vivo at 70 mg/kg [12]: 0%
inhibition in vivo at 70 mg/kg [19]: 27%
LD50 [3]: 350 mg/kg
inhibition in vivo at 70 mg/kg [20]: 26%

Oc1nc(-c2ccc(F)cc2)c(CCN2CCN(c3ccccn3)CC2)o1
ED50 [1]: 38 mg/kg
LD50 [3]: > 1000 mg/kg
inhibition in vivo at 200 mg/kg [21]: 30%
percent of rats showing catalepsy at 100 mg/kg [15]: 0%
inhibition in vivo at 100 mg/kg [5]: 0%

Cn1c(-c2ccc(F)cc2)c(CCN2CCN(c3ccccc3)CC2)oc1=O
ED50 [1]: 19.5 mg/kg
ED50 [2]: 112 mg/kg
ED50 [6]: 21 mg/kg
LD50 [3]: 750 mg/kg
percent of rats showing catalepsy at 100 mg/kg [15]: 0%

O=C(c1ccccc1)n1c(-c2ccc(F)cc2)c(CCN2CCN(c3ccccc3)CC2)oc1=O
ED50 [1]: 4 mg/kg
ED50 [6]: 9.3 mg/kg
LD50 [3]: 750 mg/kg
inhibition in vivo at 150 mg/kg [10]: 40%
inhibition in vivo at 150 mg/kg [11]: 0%

Cc1cccc(N2CCN(CCc3oc(O)nc3-c3ccc(F)cc3)CC2)c1
ED50 [1]: 13.4 mg/kg
ED50 [6]: 7.3 mg/kg
LD50 [3]: > 1000 mg/kg
inhibition in vivo at 50 mg/kg [8]: 0%
inhibition in vivo at 50 mg/kg [9]: 0%

Oc1nc(-c2ccc(F)cc2)c(CCN2CCN(c3cccc(Cl)c3Cl)CC2)o1
ED50 [1]: 12.5 mg/kg
percent of rats showing catalepsy at 20 mg/kg [22]: 0%
LD50 [3]: 90 mg/kg
inhibition in vivo at 20 mg/kg [23]: 69%
inhibition in vivo at 20 mg/kg [24]: 0%

Oc1nc(-c2ccc(F)cc2)c(CCN2CCN(c3ccc(Cl)c(Cl)c3)CC2)o1
inhibition in vivo at 100 mg/kg [13]: 0%
LD50 [3]: 1000 mg/kg
inhibition in vivo at 100 mg/kg [25]: 21%
percent of rats showing catalepsy at 100 mg/kg [15]: 0%
inhibition in vivo at 100 mg/kg [5]: 62%

— ChEMBL document CHEMBL1124344, “5-Piperazinylalkyl-2(3H)-oxazolones with neuroleptic activity” (J Med Chem, 1989)
